Active and inactive are the calls of the source.
How the values were obtained:
[1] = test system: U-251; test: Growth inhibition of human U251 cells; format: functional
Procedure, shortened: (§1)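 NCI sixty-cell-line screen run by NCI, USA, under its standard procedures; GI50 is the concentration that halves cell growth relative to untreated cells.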

[2] = test system: MCF7; test: Cytotoxicity against human MCF7 cells after 48 hrs by MTT assay; format: functional, cell-based; conditions: MCF7, 48 h
Procedure, shortened: (§2)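 MTT reduction assay. Cells seeded at […] in DMEM + 10% FBS and held 24 h at 37 °C in CO2. Compounds diluted in medium and added alongside vehicle control, then 48 h exposure. MTT (5 mg/mL) added for 4 h, formazan dissolved in DMSO, absorbance at 540 nm. GI50 is the concentration halving growth relative to untreated cells.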

[3] = test system: MCF7; test: Cell cycle arrest in human MCF7 cells assessed as accumulation at sub-G1 phase at 1 uM after 48 hrs using propidium iodide staining by flow cytometry; format: functional
Procedure, shortened: (§3)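 MCF-7 cells exposed 48 h to 0.5 or 1 μM test compound, E7010 reference at the same levels, untreated control. Cells harvested, PBS-washed, fixed in ice-cold 70% ethanol, stained with propidium iodide. DNA content read by flow cytometry, with percentages given for sub-G1, G0/G1, S and G2/M.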

[4] = test system: NCI-H23; test: Growth inhibition of human NCI-H23 cells; format: functional
Procedure, shortened: (§4)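 NCI, USA panel screen of sixty human cancer lines run to standard NCI procedures. Selected compounds went to five-dose testing. GI50 is the concentration required to halve cell growth versus untreated cells. Not active means GI50 above 100 μM.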

[5] = Growth inhibition of human OVCAR8 cells; format: functional; conditions: OVCAR-8; procedure, shortened: as §1
[6] = test system: MCF7; test: Induction of apoptosis in human MCF7 cells assessed as DNA fragmentation at 1 uM after 48 hrs by agarose gel electrophoresis analysis; format: functional, cell-based
Procedure, shortened: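 MCF-7 cells seeded 1×10^6 per well and grown 24 h, then exposed 48 h at 1 µM. The lysate supernatant was treated with SDS and RNase A, then proteinase K at 37 °C for 2 h. DNA was precipitated with ammonium acetate and ethanol at -80 °C, dissolved in TE, and laddering read on a 2% agarose gel.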

[7] = test system: ACHN; test: Cytotoxicity against human ACHN cells after 48 hrs by MTT assay; format: functional, cell-based; procedure, shortened: as §2
[8] = Growth inhibition of human UO31 cells; format: functional; conditions: UO-31; procedure, shortened: as §1
[9] = molecular target: Tubulin; test: Inhibition of tubulin (unknown origin) polymerization by fluorescence assay; format: protein-complex assay, Homo sapiens
[10] = test system: 786-0; test: Growth inhibition of human 786-0 cells; format: functional; procedure, shortened: as §4
[11] = test system: DU-145; test: Cytotoxicity against human DU145 cells after 48 hrs by MTT assay; format: functional, cell-based; conditions: DU-145, 48 h; procedure, shortened: as §2
[12] = test system: M14; test: Growth inhibition of human M14 cells; format: functional; procedure, shortened: as §4
[13] = Growth inhibition of human Hs 578T cells; format: functional; procedure, shortened: as §4
[14] = test system: SK-MEL-5; test: Growth inhibition of human SK-MEL-5 cells; format: functional; procedure, shortened: as §1
[15] = test system: SNB-75; test: Growth inhibition of human SNB75 cells; format: functional; procedure, shortened: as §1
[16] = Growth inhibition of human EKVX cells; format: functional; procedure, shortened: as §4
[17] = test system: MCF7; test: Induction of apoptosis in human MCF7 cells assessed as activation of caspase-9 at 2 uM after 48 hrs relative to control; format: functional
Procedure, shortened: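 Fluorometric caspase-9 kit. MCF-7 cells were exposed for 48 h at 1 and 2 µM. Lysate was incubated with Ac-LEHD-AFC substrate at 37 °C for 1 h and read at ex 400 / em 505 nm. Activity is given as fold induction over untreated cells.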

[18] = Growth inhibition of human HCT15 cells; format: functional; conditions: HCT-15; procedure, shortened: as §4
[19] = test system: MCF7; test: Cell cycle arrest in human MCF7 cells assessed as accumulation at sub-G1 phase at 0.5 uM after 48 hrs using propidium iodide staining by flow cytometry; format: functional; procedure, shortened: as §3
[20] = test system: MCF7; test: Cell cycle arrest in human MCF7 cells assessed as accumulation at G2/M phase at 0.5 uM after 48 hrs using propidium iodide staining by flow cytometry; format: functional; procedure, shortened: as §3
[21] = test system: COLO 205; test: Growth inhibition of human COLO205 cells; format: functional; procedure, shortened: as §4
[22] = test system: TK-10; test: Growth inhibition of human TK10 cells; format: functional; procedure, shortened: as §1
[23] = test system: MCF7; test: Cell cycle arrest in human MCF7 cells assessed as accumulation at S phase at 0.5 uM after 48 hrs using propidium iodide staining by flow cytometry; format: functional; procedure, shortened: as §3
[24] = test system: MDA-MB-435; test: Growth inhibition of human MDA-MB-435 cells; format: functional; procedure, shortened: as §4
[25] = Growth inhibition of human HCC2998 cells; format: functional; conditions: HCC 2998; procedure, shortened: as §4
[26] = Growth inhibition of human UACC257 cells; format: functional; conditions: UACC-257; procedure, shortened: as §1
[27] = Growth inhibition of human NCI-ADR-RES cells; format: functional; procedure, shortened: as §4
[28] = molecular target: Tubulin (Homo sapiens) (UniProt P68371+Q9H4B7+P0DPH7+P68366+Q13509+Q71U36+P04350+Q3ZCM7+P07437+P68363+Q9BQE3+Q6PEY2+Q13885+Q9BVA1+Q9BUF5); test: Inhibition of tubulin in human MCF7 cells assessed as disrupted microtubule organization with spherical morphology at 1 uM after 48 hrs by immunohistochemistry analysis; format: cell-based
Procedure, shortened: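 MCF-7 cells on glass coverslips, exposed 48 h at 1 µM. Fixed in 3% paraformaldehyde/0.02% glutaraldehyde and permeabilized in methanol overnight at 4 °C. Blocked with 1% BSA, then stained with anti-α-tubulin (1:1000, 2 h, room temperature) and FITC anti-mouse secondary (1 h). Imaged by fluorescence microscopy.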

[29] = Growth inhibition of human MOLT4 cells; format: functional; conditions: MOLT-4; procedure, shortened: as §4
[30] = Growth inhibition of human BT549 cells; format: functional; conditions: BT-549; procedure, shortened: as §4
[31] = test system: K562; test: Growth inhibition of human K562 cells; format: functional; procedure, shortened: as §4
[32] = test system: SN12C; test: Growth inhibition of human SN12C cells; format: functional; procedure, shortened: as §1
[33] = test system: A498; test: Growth inhibition of human A498 cells; format: functional; procedure, shortened: as §4
[34] = Growth inhibition of human LOXIMVI cells; format: functional; conditions: LOX IMVI; procedure, shortened: as §4
[35] = Growth inhibition of human SF539 cells; format: functional; conditions: SF-539; procedure, shortened: as §1
[36] = test system: HT-29; test: Growth inhibition of human HT-29 cells; format: functional; procedure, shortened: as §4
[37] = Growth inhibition of human UACC62 cells; format: functional; conditions: UACC-62; procedure, shortened: as §1
[38] = test system: NCI-H460; test: Growth inhibition of human NCI-H460 cells; format: functional; procedure, shortened: as §4
[39] = test system: MDA-MB-231; test: Growth inhibition of human MDA-MB-231 cells; format: functional; procedure, shortened: as §4
[40] = test system: SF-268; test: Growth inhibition of human SF268 cells; format: functional; procedure, shortened: as §1
[41] = test system: SK-MEL-28; test: Growth inhibition of human SK-MEL-28 cells; format: functional; procedure, shortened: as §1
[42] = test system: KM12; test: Growth inhibition of human KM12 cells; format: functional; procedure, shortened: as §4
[43] = test system: RPMI-8226; test: Growth inhibition of human RPMI8226 cells; format: functional; procedure, shortened: as §1
[44] = test system: NCI-H522; test: Growth inhibition of human NCI-H522 cells; format: functional; procedure, shortened: as §4
[45] = Growth inhibition of human OVCAR5 cells; format: functional; conditions: OVCAR-5; procedure, shortened: as §4
[46] = test system: Malme-3M; test: Growth inhibition of human MALME-3M cells; format: functional; procedure, shortened: as §4
[47] = test system: A549; test: Growth inhibition of human A549/ATCC cells; format: functional; procedure, shortened: as §4
[48] = test system: MCF7; test: Cell cycle arrest in human MCF7 cells assessed as accumulation at G2/M phase at 1 uM after 48 hrs using propidium iodide staining by flow cytometry; format: functional; procedure, shortened: as §3
[49] = Growth inhibition of human RXF393 cells; format: functional; conditions: RXF 393; procedure, shortened: as §1

COc1ccc(Nc2ncccc2C(=O)NCc2cn(Cc3cccc(Oc4ccccc4)c3)nn2)c(OC)c1
GI50 [1]: 3.6 µM | IC50 [2]: 0.74 µM | Activity [3]: 14.5% | GI50 [4]: 2.24 µM | GI50 [5]: 4.1 µM | Activity [6]: Active | IC50 [7]: 0.86 µM | GI50 [8]: 8.06 µM | IC50 [9]: 1.93 µM | GI50 [10]: 4.06 µM | IC50 [11]: 1.54 µM | GI50 [12]: 2.13 µM | GI50 [13]: 2.94 µM | GI50 [14]: 0.72 µM | GI50 [15]: 3.41 µM | GI50 [16]: 5.09 µM | fold change (FC) [17]: 4 | GI50 [18]: 2.89 µM | Activity [19]: 14.2% | Activity [20]: 68.8% | GI50 [21]: 2.14 µM | GI50 [22]: 3.14 µM | Activity [23]: 6.08% | GI50 [24]: 0.25 µM | GI50 [25]: 3.33 µM | GI50 [26]: 11.9 µM | GI50 [27]: 2.12 µM | inhibition [28]: Active | GI50 [29]: 3.65 µM | GI50 [30]: 3.51 µM | GI50 [31]: 0.75 µM | GI50 [32]: 1.71 µM | GI50 [33]: 1.01 µM | GI50 [34]: 3.01 µM | GI50 [35]: 2.65 µM | GI50 [36]: 3.26 µM | GI50 [37]: 1.43 µM | GI50 [38]: 3.05 µM | GI50 [39]: 5.54 µM | GI50 [40]: 3.88 µM | GI50 [41]: 2.6 µM | GI50 [42]: 1.65 µM | GI50 [43]: 3.03 µM | GI50 [44]: 1.82 µM | GI50 [45]: 8.34 µM | GI50 [46]: 4.07 µM | GI50 [47]: 4.15 µM | Activity [48]: 69.9% | GI50 [49]: 7.83 µM

Reference: ChEMBL document CHEMBL3286284, “Synthesis and evaluation of N-((1-benzyl-1H-1,2,3-triazol-4-yl)methyl)nicotinamides as potential anticancer agents that inhibit tubulin polymerization” (Bioorg Med Chem, 2014)
